pIC50: −log10 of the molar value.
Assays:
[1] = molecular target: T1, 11-beta-hydroxysteroid dehydrogenase type 2 (Homo sapiens, UniProt P80365); experiment: Inhibition of 11beta-HSD2
T1 sequence (P80365 whole entry): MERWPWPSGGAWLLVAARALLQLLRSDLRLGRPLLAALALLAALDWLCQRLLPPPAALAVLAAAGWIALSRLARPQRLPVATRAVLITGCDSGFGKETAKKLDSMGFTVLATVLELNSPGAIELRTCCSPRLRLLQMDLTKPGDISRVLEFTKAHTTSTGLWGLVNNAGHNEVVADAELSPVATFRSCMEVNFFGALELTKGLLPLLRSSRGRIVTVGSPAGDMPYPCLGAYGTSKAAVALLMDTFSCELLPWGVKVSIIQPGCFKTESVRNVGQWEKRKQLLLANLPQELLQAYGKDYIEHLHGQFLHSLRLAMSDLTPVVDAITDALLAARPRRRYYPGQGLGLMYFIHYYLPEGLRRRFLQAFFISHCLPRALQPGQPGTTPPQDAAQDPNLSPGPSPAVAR

[2] = Drug level in mouse adipose at 30 mg/kg, po after 4 hrs by LC-MS/MS analysis; type: ADME, organism-based; set-up: dose 30 mg/kg, route oral; settings: adipose tissue, read-out: Drug uptake
Method in brief: (§1)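 Mice (n = 3) were dosed PO at 30 mg/kg as a suspension in 0.5% methocellulose in PBS. Plasma, liver and adipose were harvested at 4 h and snap frozen. Thawed tissue was homogenized in 0.05 M BES, pH 7, and extracted into acetonitrile. Levels were measured by LC–MS/MS against standard curves made separately in each tissue matrix.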

[3] = Drug level in mouse plasma at 30 mg/kg, po after 4 hrs by LC-MS/MS analysis; type: ADME, organism-based; set-up: dose 30 mg/kg, route oral; method in brief: as §1
[4] = molecular target: T2, 11-beta-hydroxysteroid dehydrogenase 1 (Homo sapiens, UniProt P28845); experiment: Inhibition of 11beta-HSD1 in human adipocytes assessed as conversion of [3H]cortisone to [3H]cortisol after 2 hrs by SPA; type: cell-based
T2 sequence (P28845 whole entry): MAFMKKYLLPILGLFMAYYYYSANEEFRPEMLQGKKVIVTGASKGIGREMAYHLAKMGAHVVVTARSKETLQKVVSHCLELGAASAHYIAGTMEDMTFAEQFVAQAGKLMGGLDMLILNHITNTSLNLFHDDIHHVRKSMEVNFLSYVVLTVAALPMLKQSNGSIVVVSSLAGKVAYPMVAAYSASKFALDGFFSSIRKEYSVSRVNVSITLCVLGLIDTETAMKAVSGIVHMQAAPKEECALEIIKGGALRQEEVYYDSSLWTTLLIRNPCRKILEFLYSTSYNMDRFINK

[5] = Drug level in mouse liver at 30 mg/kg, po after 4 hrs by LC-MS/MS analysis; type: ADME, organism-based; set-up: dose 30 mg/kg, route oral; settings: read-out: Drug uptake; method in brief: as §1
[6] = molecular target: T2, 11-beta-hydroxysteroid dehydrogenase 1; experiment: Inhibition of human recombinant 11beta-HSD1 expressed in CHO cells assessed as conversion of [3H]cortisone to [3H]cortisol by SPA; type: cell-based
Cynomolgus monkey = experiment: Inhibition of 11beta-HSD1 in cynomolgus monkey assessed as reduction of plasma cortisol concentration at 10 mg/kg, po administered 2 hrs before cortisone 21-acetate challenge measured every 30 mins for 6 hrs; type: functional, Macaca fascicularis; set-up: scale not given: the % may be the effect or the level left
Method in brief: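 Cynomolgus monkeys (n = 5, crossover, 7-day washout) were given dexamethasone at t = −8 h to suppress endogenous cortisol. Vehicle or compound (10 mg/kg PO) followed at t = 0, then cortisone 21-acetate challenge (25 mg PO) at t = 2 h. Blood was sampled every 30 min for 6 h to measure plasma cortisol.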

Cytochrome P450 2D6 = Cytochrome P450 2D6 (Homo sapiens, UniProt P10635); experiment: Inhibition of CYP2D6; type: ADME
Cytochrome P450 2D6, sequence (P10635 whole entry): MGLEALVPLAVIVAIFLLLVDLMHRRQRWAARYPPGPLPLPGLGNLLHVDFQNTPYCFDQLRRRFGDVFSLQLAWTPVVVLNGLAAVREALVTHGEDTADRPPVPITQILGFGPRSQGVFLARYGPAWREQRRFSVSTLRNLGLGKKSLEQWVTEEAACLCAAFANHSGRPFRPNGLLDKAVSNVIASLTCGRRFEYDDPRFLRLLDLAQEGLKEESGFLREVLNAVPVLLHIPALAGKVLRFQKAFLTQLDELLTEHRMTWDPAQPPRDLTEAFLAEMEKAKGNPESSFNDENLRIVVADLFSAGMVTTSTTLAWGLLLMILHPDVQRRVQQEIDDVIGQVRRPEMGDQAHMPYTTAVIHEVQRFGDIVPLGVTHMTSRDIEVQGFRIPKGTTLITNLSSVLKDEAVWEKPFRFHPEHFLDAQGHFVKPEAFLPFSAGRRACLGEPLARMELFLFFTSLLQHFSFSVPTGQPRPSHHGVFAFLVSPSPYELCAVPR

Cytochrome P450 2C9 = Cytochrome P450 2C9 (Homo sapiens, UniProt P11712); experiment: Inhibition of CYP2C9; type: ADME
Cytochrome P450 2C9, sequence (P11712 whole entry): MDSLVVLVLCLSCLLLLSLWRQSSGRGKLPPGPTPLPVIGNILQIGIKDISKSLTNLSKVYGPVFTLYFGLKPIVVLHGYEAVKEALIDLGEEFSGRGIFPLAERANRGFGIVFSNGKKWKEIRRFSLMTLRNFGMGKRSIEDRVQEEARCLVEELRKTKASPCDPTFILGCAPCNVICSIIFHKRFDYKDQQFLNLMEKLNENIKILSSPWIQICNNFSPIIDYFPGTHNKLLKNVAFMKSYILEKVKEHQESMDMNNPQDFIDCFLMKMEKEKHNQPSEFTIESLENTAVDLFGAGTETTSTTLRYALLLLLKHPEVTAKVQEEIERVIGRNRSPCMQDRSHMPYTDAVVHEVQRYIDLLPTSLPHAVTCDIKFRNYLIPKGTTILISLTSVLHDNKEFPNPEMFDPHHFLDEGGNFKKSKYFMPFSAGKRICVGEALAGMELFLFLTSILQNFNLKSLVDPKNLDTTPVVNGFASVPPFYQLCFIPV

[7] = Oral bioavailability in cynomolgus monkey at 2 mg/kg; type: ADME, organism-based, Macaca fascicularis; settings: in vivo
Method in brief: (§2)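 PK after oral and IV dosing, with compounds given as sodium salts. Rat and mouse received 9.68 mg/kg PO and 1.9 mg/kg IV; cynomolgus monkey received 2 mg/kg PO and 1 mg/kg IV. AUC(inf) and t1/2 are the oral parameters, clearance is from the IV arm, and %F is oral bioavailability.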

[8] = Clearance in rat at 1.9 mg/kg, iv; type: ADME, organism-based; set-up: dose 1.9 mg/kg, route intravenous; settings: in vivo; method in brief: as §2
[9] = Clearance in mouse at 1.9 mg/kg, iv; type: ADME, organism-based; set-up: dose 1.9 mg/kg, route intravenous; settings: in vivo; method in brief: as §2
[10] = Oral bioavailability in mouse at 9.68 mg/kg; type: ADME, organism-based; settings: in vivo; method in brief: as §2
[11] = AUC (infinity) in mouse at 9.68 mg/kg, po and 1.9 mg/kg, iv; type: ADME, organism-based; settings: plasma; method in brief: as §2
[12] = Oral bioavailability in rat at 9.68 mg/kg; type: ADME, organism-based; settings: in vivo; method in brief: as §2
[13] = AUC (infinity) in rat at 9.68 mg/kg, po and 1.9 mg/kg, iv; type: ADME, organism-based; settings: plasma; method in brief: as §2
[14] = Half life in rat at 9.68 mg/kg, po and 1.9 mg/kg, iv; type: ADME, organism-based; settings: in vivo; method in brief: as §2
[15] = Half life in cynomolgus monkey at 2 mg/kg, po and 1 mg/kg, iv; type: ADME, organism-based, Macaca fascicularis; settings: in vivo; method in brief: as §2
[16] = AUC (infinity) in cynomolgus monkey at 2 mg/kg, po and 1 mg/kg, iv; type: ADME, organism-based, Macaca fascicularis; settings: plasma; method in brief: as §2
[17] = Clearance in cynomolgus monkey at 1 mg/kg, iv; type: ADME, organism-based, Macaca fascicularis; set-up: dose 1 mg/kg, route intravenous; settings: in vivo; method in brief: as §2
[18] = Half life in mouse at 9.68 mg/kg, po and 1.9 mg/kg, iv; type: ADME, organism-based; settings: in vivo; method in brief: as §2
Cytochrome P450 3A4 = Cytochrome P450 3A4 (Homo sapiens, UniProt P08684); experiment: Inhibition of CYP3A4; type: ADME
Cytochrome P450 3A4, sequence (P08684 whole entry): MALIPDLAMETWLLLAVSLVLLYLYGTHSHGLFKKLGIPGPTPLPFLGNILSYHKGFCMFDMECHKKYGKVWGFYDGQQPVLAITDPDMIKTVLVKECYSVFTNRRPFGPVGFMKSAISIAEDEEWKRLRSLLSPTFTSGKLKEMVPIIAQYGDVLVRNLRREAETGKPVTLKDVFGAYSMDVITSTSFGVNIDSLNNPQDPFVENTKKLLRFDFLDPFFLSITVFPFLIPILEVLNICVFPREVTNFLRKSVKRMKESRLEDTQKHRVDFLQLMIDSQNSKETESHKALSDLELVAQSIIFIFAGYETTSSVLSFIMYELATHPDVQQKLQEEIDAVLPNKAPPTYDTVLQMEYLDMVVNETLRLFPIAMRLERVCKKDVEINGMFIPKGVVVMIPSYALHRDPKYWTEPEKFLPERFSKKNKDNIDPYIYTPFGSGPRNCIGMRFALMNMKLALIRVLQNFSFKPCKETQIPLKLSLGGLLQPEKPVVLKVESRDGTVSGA

[19] = Half life in human liver microsomes; type: ADME, Microsome

Compound | pIC50 [1] | pIC50 [4] | pIC50 [6] | other results
O=C(O)C[C@H]1CC2(CCN(C(=O)NC3C4CC5CC(C4)CC3C5)CC2)c2c(Br)cccc21 (stereo partly drawn) | < 5.00 | 8.60 | 8.96 | concentration at 4 h [2]: 127 ng/mL; concentration at 4 h [3]: 393 ng/mL; concentration at 4 h [5]: 7070 ng/mL; Activity (Cynomolgus monkey): 80%
O=C(NC1C2CC3CC(C2)CC1C3)N1CCC2(CCc3ccccc32)CC1 (stereo not drawn) | – | 8.57 | 9.10 | –
O=C(NC1C2CC3CC(C2)CC1C3)N1CCC2(CC1)CC(CCO)c1cccc(Br)c12 (stereo not drawn) | 5.05 | 7.74 | 8.77 | –
O=C(O)C[C@@H]1CC2(CCN(C(=O)NC3C4CC5CC(C4)CC3C5)CC2)c2c(Br)cccc21 (single isomer, unassigned) | < 5.00 | 8.12 | 8.70 | –
Cc1cccc2c1C1(CCN(C(=O)NC3C4CC5CC(C4)CC3C5)CC1)CC2CC(=O)O (stereo not drawn) | < 5.00 | 7.74 | 8.12 | –
O=C(O)CC1CC2(CCN(C(=O)NC3C4CC5CC(C4)CC3C5)CC2)c2c(Cl)cccc21 (stereo not drawn) | < 5.00 | 7.97 | 8.66 | –
O=C(O)CC1CC2(CCN(C(=O)NC3C4CC5CC(C4)CC3C5)CC2)c2c(Br)cccc21 (stereo not drawn) | < 5.00 | 8.28 | 8.80 | pIC50 (Cytochrome P450 2D6): < 4.82; pIC50 (Cytochrome P450 2C9): < 4.82; bioavailability [7]: 31%; concentration at 4 h [2]: 77 ng/mL; clearance [8]: 26.6 mL/min/kg; clearance [9]: 28.1 mL/min/kg; bioavailability [10]: 29%; concentration at 4 h [3]: 442 ng/mL; AUC(0-inf) [11]: 1720 ng·h/mL; bioavailability [12]: 90%; AUC(0-inf) [13]: 5400 ng·h/mL; half-life [14]: 3.46 h; half-life [15]: 6.03 h; AUC(0-inf) [16]: 743 ng·h/mL; clearance [17]: 13.8 mL/min/kg; half-life [18]: 6.17 h; concentration at 4 h [5]: 5130 ng/mL; pIC50 (Cytochrome P450 3A4): < 4.82; half-life [19]: > 1 h
O=C(O)CC1CC2(CCN(C(=O)NC3C4CC5CC(C4)CC3C5)CC2)c2cc(Cl)ccc21 (stereo not drawn) | < 5.00 | 7.52 | 8.47 | –
O=C(O)C1CC2(CCN(C(=O)NC3C4CC5CC(C4)CC3C5)CC2)c2ccccc21 (stereo not drawn) | – | < 6.70 | 7.16 | –
CS(=O)(=O)NC(=O)CC1CC2(CCN(C(=O)NC3C4CC5CC(C4)CC3C5)CC2)c2c(Br)cccc21 (stereo not drawn) | < 5.00 | 7.65 | 8.70 | –
Cc1ccc2c(c1)C1(CCN(C(=O)NC3C4CC5CC(C4)CC3C5)CC1)CC2CC(=O)O (stereo not drawn) | < 5.00 | 7.65 | 8.05 | –
O=C(O)CC1CC2(CCN(C(=O)NC3C4CC5CC(C4)CC3C5)CC2)c2ccc(Cl)cc21 (stereo not drawn) | < 5.00 | 7.63 | 8.47 | –
O=C(O)CC1CC2(CCN(C(=O)NC3C4CC5CC(C4)CC3C5)CC2)c2ccccc21 (stereo not drawn) | – | – | – | clearance [8]: 47.1 mL/min/kg; bioavailability [12]: 94%; AUC(0-inf) [13]: 3530 ng·h/mL; half-life [14]: 2.87 h
NC(=O)CC1CC2(CCN(C(=O)NC3C4CC5CC(C4)CC3C5)CC2)c2c(Br)cccc21 (stereo not drawn) | – | 9.05 | 9.30 | –

Reference: ChEMBL document CHEMBL1156845, “Spirocyclic ureas: orally bioavailable 11 beta-HSD1 inhibitors identified by computer-aided drug design” (Bioorg Med Chem Lett, 2010)
